Laboratory results: ChEMBL document CHEMBL4330056, “Synthesis and Cytotoxic and Antiviral Profiling of Pyrrolo- and Furo-Fused 7-Deazapurine Ribonucleosides” (J Med Chem, 2018)
Activity calls are given as the source filed them. The rule behind the calls is not given here.

Tests used:
CCRF-CEM [1] = test: Inhibition of mitosis in human CCRF-CEM cells assessed Ser10 H3 phosphorylation positive cells at IC50 concentration after 24 hrs by flow cytometry relative to total cell population (reference value: 1.36%); assay type: functional; set-up: scale not given: the % may be the effect or the level left
CCRF-CEM [2] = test: Induction of cell cycle arrest in human CCRF-CEM cells assessed as accumulation at S phase at 5 times IC50 concentration after 24 hrs by propidium iodide-staining based flow cytometry (reference value: 41.08%); assay type: functional
CCRF-CEM [3] = test: Induction of cell cycle arrest in human CCRF-CEM cells assessed as accumulation at G0/G1 phase at 5 times IC50 concentration after 24 hrs by propidium iodide-staining based flow cytometry (reference value: 39.70%); assay type: functional
CCRF-CEM [4] = test: Induction of cell cycle arrest in human CCRF-CEM cells assessed as accumulation at G2/M phase at 5 times IC50 concentration after 24 hrs by propidium iodide-staining based flow cytometry (reference value: 19.22%); assay type: functional
CCRF-CEM [5] = test: Inhibition of RNA synthesis in human CCRF-CEM cells assessed as RNA synthesis level at 5 times IC50 concentration after 24 hrs by BrU incorporation assay (reference value: 49.89%); assay type: functional; set-up: scale not given: the % may be the effect or the level left
[6] = Antiproliferative activity against human K562-TAX cells after 3 days by MTS assay; assay type: functional, cell-based; conditions: 72 h
CCRF-CEM [7] = test: Induction of cell cycle arrest in human CCRF-CEM cells assessed as accumulation at S phase at IC50 concentration after 24 hrs by propidium iodide-staining based flow cytometry (reference value: 41.08%); assay type: functional
BJ = test: Antiproliferative activity against human BJ cells after 3 days by MTS assay; conditions: 72 h
U2OS = test: Antiproliferative activity against human U2OS cells after 3 days by MTS assay; assay type: functional, cell-based; conditions: 72 h
CCRF-CEM [8] = test: Inhibition of DNA synthesis in human CCRF-CEM cells assessed as DNA synthesis level at 5 times IC50 concentration after 24 hrs by BrdU incorporation assay (reference value: 43.39%); assay type: functional; set-up: scale not given: the % may be the effect or the level left
CCRF-CEM [9] = test: Induction of cell cycle arrest in human CCRF-CEM cells assessed as accumulation at subG1 phase at 5 times IC50 concentration after 24 hrs by propidium iodide-staining based flow cytometry (reference value: 3.45%); assay type: functional
HeLa S3 = test: Antiproliferative activity against human HeLaS3 cells after 72 hrs by XTT assay; assay type: functional, cell-based; conditions: HeLa S3, 72 h
CCRF-CEM [10] = test: Inhibition of mitosis in human CCRF-CEM cells assessed Ser10 H3 phosphorylation positive cells at 5 times IC50 concentration after 24 hrs by flow cytometry relative to total cell population (reference value: 1.36%); assay type: functional; set-up: scale not given: the % may be the effect or the level left
MRC5 = test: Antiproliferative activity against human MRC5 cells after 3 days by MTS assay; conditions: MRC5, 72 h
A549 = test: Antiproliferative activity against human A549 cells after 3 days by MTS assay; assay type: functional, cell-based; conditions: A549, 72 h
CCRF-CEM [11] = test: Inhibition of RNA synthesis in human CCRF-CEM cells assessed as RNA synthesis level at IC50 concentration after 24 hrs by BrU incorporation assay (reference value: 49.89%); assay type: functional; set-up: scale not given: the % may be the effect or the level left
HCT-116 [12] = test: Antiproliferative activity against p53 gene knocked out human HCT116 cells after 3 days by MTS assay; assay type: functional, cell-based; conditions: HCT-116, 72 h
[13] = Antiproliferative activity against human CEM-DNR-bulk cells after 3 days by MTS assay; conditions: 72 h
CCRF-CEM [14] = test: Inhibition of DNA synthesis in human CCRF-CEM cells assessed as DNA synthesis level at IC50 concentration after 24 hrs by BrdU incorporation assay (reference value: 43.39%); assay type: functional; set-up: scale not given: the % may be the effect or the level left
CCRF-CEM [15] = test: Induction of cell cycle arrest in human CCRF-CEM cells assessed as accumulation at subG1 phase at IC50 concentration after 24 hrs by propidium iodide-staining based flow cytometry (reference value: 3.45%); assay type: functional
CCRF-CEM [16] = test: Induction of cell cycle arrest in human CCRF-CEM cells assessed as accumulation at G0/G1 phase at IC50 concentration after 24 hrs by propidium iodide-staining based flow cytometry (reference value: 39.70%); assay type: functional
HCT-116 [17] = test: Antiproliferative activity against human HCT116 cells after 3 days by MTS assay; assay type: functional, cell-based; conditions: HCT-116, 72 h
CCRF-CEM [18] = test: Induction of cell cycle arrest in human CCRF-CEM cells assessed as accumulation at G2/M phase at IC50 concentration after 24 hrs by propidium iodide-staining based flow cytometry (reference value: 19.22%); assay type: functional
Human orthopneumovirus = test: Antiviral activity against Human respiratory syncytial virus A2 infected in Hep2 cells assessed as reduction in virus-induced cytopathic effect incubated for 4 days by CellTiter-Glo viability reagent based assay; assay type: functional, organism-based
Hepatitis C virus [19] = test: Antiviral activity against Hepatitis C virus genotype 1b infected in human Huh-luc replicon cells after 3 days by luciferase assay; assay type: functional, organism-based, Hepacivirus hominis; conditions: subtype 1b, 72 h
HepG2 = test: Antiproliferative activity against human HepG2 cells after 72 hrs by XTT assay; assay type: functional, cell-based; conditions: HepG2, 72 h
Adenosine kinase [20] = target: T1, Adenosine kinase (Homo sapiens, UniProt P55263); test: Substrate activity at recombinant human ADK assessed as compound phosphorylation at 50 uM after 20 mins in presence of [3H]-adenosine by UPLC; assay type: ADME
T1 sequence (P55263 whole entry): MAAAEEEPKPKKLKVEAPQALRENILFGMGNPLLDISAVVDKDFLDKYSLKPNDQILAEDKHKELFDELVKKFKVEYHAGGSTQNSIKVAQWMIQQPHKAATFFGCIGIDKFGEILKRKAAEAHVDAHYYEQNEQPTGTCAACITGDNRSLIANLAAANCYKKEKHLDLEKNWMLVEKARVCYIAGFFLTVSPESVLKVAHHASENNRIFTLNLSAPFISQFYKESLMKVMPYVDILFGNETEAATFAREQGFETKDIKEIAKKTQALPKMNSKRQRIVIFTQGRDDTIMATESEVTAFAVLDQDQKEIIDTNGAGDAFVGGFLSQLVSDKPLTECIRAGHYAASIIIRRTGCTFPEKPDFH

HL-60 = test: Antiproliferative activity against human HL60 cells after 72 hrs by XTT assay; assay type: functional, cell-based; conditions: HL-60, 72 h
CCRF-CEM [21] = test: Antiproliferative activity against human CCRF-CEM cells after 3 days by MTS assay; assay type: functional, cell-based; conditions: 72 h
Adenosine kinase [22] = target: T1, Adenosine kinase; test: Inhibition of recombinant human ADK using [3H]-adenosine as substrate after 20 mins by TLC scanner-based analysis relative to control
How it was run: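 ADK inhibition: 50 μM adenosine substrate with 10 μM test compound and 97 ng enzyme, 20 min at 37 °C.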

Hepatitis C virus [23] = test: Antiviral activity against Hepatitis C virus genotype 2a infected in human Huh-luc replicon cells after 3 days by luciferase assay; assay type: functional, organism-based, Hepacivirus hominis; conditions: subtype 2a, 72 h
Coxsackievirus B3 = test: Antiviral activity against Human coxsackie B3 Nancy infected in human HeLa cells assessed as inhibited virus-induced cytopathic effect incubated for 2 days by XTT assay; assay type: functional, organism-based
Human alphaherpesvirus 1 = test: Antiviral activity against human herpesvirus 1 HF infected in African green monkey Vero cells assessed as inhibited virus-induced cytopathic effect incubated for 3 days by XTT assay; assay type: functional, organism-based
Influenza A virus = test: Antiviral activity against Influenza A virus (A/Mexico/4108/2009(H1N1)) infected in MDCK cells assessed as inhibited virus-induced cytopathic effect incubated for 2 days by XTT assay; assay type: functional, organism-based
K562 = test: Antiproliferative activity against human K562 cells after 3 days by MTS assay; assay type: functional, cell-based; conditions: K562, 72 h
[24] = Cytotoxicity against human Hep2 cells assessed as reduction in cell viability after 3 days by CellTiter-Glo assay; assay type: cell-based; conditions: HEp-2 cells
dengue virus type 2 = test: Antiviral activity against Dengue virus 2 Thailand/16681/84 infected in African green monkey Vero cells assessed as inhibition of virus replication incubated for 3 days by fluorescence microscopy; assay type: functional, organism-based

SMILES	Activity (CCRF-CEM [1])	Activity (CCRF-CEM [2])	Activity (CCRF-CEM [3])	Activity (CCRF-CEM [4])	Activity (CCRF-CEM [5])	IC50 [6]	Activity (CCRF-CEM [7])	IC50 (BJ)	IC50 (U2OS)	Activity (CCRF-CEM [8])	Activity (CCRF-CEM [9])	IC50 (HeLa S3)	Activity (CCRF-CEM [10])	IC50 (MRC5)	IC50 (A549)	Activity (CCRF-CEM [11])	IC50 (HCT-116 [12])	IC50 [13]	Activity (CCRF-CEM [14])	Activity (CCRF-CEM [15])	further results
Nc1ncnc2c1c(-c1cccs1)cn2[C@@H]1O[C@H](CO)[C@@H](O)[C@H]1O	2.09%	38.71%	32.31%	28.98%	57.09%	40 nM	62.28%	> 50000 nM	510 nM	10.76%	58.53%	20 nM	0.94%	> 50000 nM	13100 nM	0.91%	20 nM	60 nM	3.59%	29.83%	Activity (CCRF-CEM [16]): 20.49%; IC50 (HCT-116 [17]): 20 nM; Activity (CCRF-CEM [18]): 17.23%
COc1ncnc2c1c1occc1n2[C@@H]1O[C@H](CO)[C@@H](O)[C@H]1O	0.56%	65.39%	20.54%	14.07%	4.3%	300 nM	41.82%	1090 nM	430 nM	52.74%	6.82%	2310 nM	0.58%	13400 nM	1930 nM	25.36%	300 nM	3120 nM	42.65%	4.23%	Activity (Human orthopneumovirus): inactive; EC50 (Hepatitis C virus [19]): 380 nM; IC50 (HepG2): 2410 nM; Activity (Adenosine kinase [20]): 35%; IC50 (HL-60): 700 nM; IC50 (CCRF-CEM [21]): 180 nM; IC50 (Adenosine kinase [22]): > 10000 nM; EC50 (Hepatitis C virus [23]): 290 nM; Activity (Coxsackievirus B3): inactive; Activity (Human alphaherpesvirus 1): inactive; Activity (CCRF-CEM [16]): 41.52%; Activity (Influenza A virus): inactive; IC50 (HCT-116 [17]): 280 nM; Activity (CCRF-CEM [18]): 16.65%; IC50 (K562): 320 nM; CC50 at 72 h [24]: > 44400 nM; Activity (dengue virus type 2): inactive
